Measurements published in ChEMBL document CHEMBL1154414, “In vitro and in vivo activities of T-705 against arenavirus and bunyavirus infections” (Antimicrob Agents Chemother, 2007).

Columns and labels:
Punta Toro virus [1] = assay: Antiviral activity against 5000 PFU Punta Toro virus Adames infected C57BL/6 mouse assessed as mean viral titer per 0.1 g of liver at 10 mg/kg, po twice daily administered 24 hrs post viral challenge measured on day 3 of viral infection; format: functional
Procedure, shortened: (§1)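 Mice were infected subcutaneously with PTV and dosed by oral gavage twice daily; 5 per group (10 placebo) were killed on day 3 or 4. Liver homogenate or serum was serially diluted onto triplicate LLC-MK2 monolayers, and CPE was read 6–8 days later. 50% endpoints gave log10 CCID50 per 0.1 g liver or 0.1 ml serum. Detection range was 2.8–9.5; undetectable samples were assigned <2.8.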

Punta Toro virus [2] = assay: Antiviral activity against 50 PFU Punta Toro virus Adames infected C57BL/6 mouse assessed as mean day of death at 30 mg/kg, po twice daily for 5 days administered 24 hrs post viral challenge; format: functional
Procedure, shortened: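 Groups of 15 mice (25–30 placebo) were inoculated subcutaneously with PTV. Drug in 0.4% carboxymethylcellulose was given by oral gavage twice daily.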

Punta Toro virus [3] = assay: Antiviral activity against 50 PFU Punta Toro virus Adames infected C57BL/6 mouse assessed as mean viral titer per 0.1 g of liver at 10 mg/kg, po twice daily administered 24 hrs post viral challenge measured on day 3 of viral infection; format: functional
Procedure, shortened: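 Mice were infected subcutaneously with PTV and dosed by oral gavage twice daily with drug in 0.4% CMC. Five per group (10 placebo) were sacrificed on day 3 or 4. Serially diluted liver homogenate or serum went into triplicate LLC-MK2 wells, and CPE 50% endpoints were read at 6–8 days. The range was 2.8–9.5 log10 CCID50/0.1 g or 0.1 ml, with undetectable samples set to 2.8 and saturated samples to 9.5.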

Punta Toro virus [4] = assay: Antiviral activity against 50 PFU Punta Toro virus Adames infected C57BL/6 mouse assessed as animals with detectable virus level in liver at 30 mg/kg, po twice daily administered 24 hrs post viral challenge measured on day 3 of viral infection; format: functional
Procedure, shortened: (§2)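 T-705 was suspended in 0.4% carboxymethylcellulose and given by oral gavage twice daily. Mice were infected subcutaneously with PTV. Five mice per group (10 placebo) were sacrificed on day 3 or 4. Liver homogenate or serum was serially diluted onto triplicate LLC-MK2 monolayers, and CPE was read at 6–8 days. The detection limit was 2.8 log10 CCID50 per 0.1 g liver or 0.1 ml serum.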

Punta Toro virus [5] = assay: Antiviral activity against 50 PFU Punta Toro virus Adames infected C57BL/6 mouse assessed as animals with detectable virus level in serum at 30 mg/kg, po twice daily administered 24 hrs post viral challenge measured on day 3 of viral infection; format: functional; procedure, shortened: as §2
Pichinde virus [6] = assay: Antiviral activity against Pichinde virus An 4763 infected Syrian golden hamster assessed as mean serum ALT levels at 20 mg/kg, po twice daily for 7 days administered 24 hrs post viral-challenge measured on day 7 of viral infection; format: functional
Procedure, shortened: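 Hamsters were challenged intraperitoneally (bilateral, 65 PFU) and given twice-daily oral gavage doses (0.4% CMC vehicle). Five per group were sacrificed on day 7 and serum was collected. Serum ALT activity was measured by kinetic assay. Three sham-infected animals set the baselines.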

Pichinde virus [7] = assay: Antiviral activity against Pichinde virus An 4763 infected Syrian golden hamster assessed as mean day of death at 20 mg/kg, po twice daily for 7 days administered 72 hrs post viral-challenge measured on day 7 of viral infection; format: functional
Procedure, shortened: (§3)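 Groups of 15 hamsters (placebo 25-30) were challenged intraperitoneally (bilateral, 65 PFU) and dosed twice daily by oral gavage in 0.4% CMC for 5 to 7 days.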

Pichinde virus [8] = assay: Antiviral activity against Pichinde virus An 4763 infected Syrian golden hamster assessed as animals with detectable virus level in liver at 50 mg/kg, po twice daily for 7 days administered 72 hrs post viral-challenge measured on day 7 of viral infection; format: functional
Procedure, shortened: (§4)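 Hamsters (groups of 15, placebo 25-30) were dosed orally by gavage twice daily (drug suspended in 0.4% CMC) after bilateral intraperitoneal challenge with 65 PFU. Five per group were killed on day 7. Liver homogenate or serum was serially diluted onto triplicate B-SC-1 wells, CPE was read at 6-8 days, and the 50% endpoint was taken. Range was 2.8-9.5 log10 CCID50/0.1 g or 0.1 ml, with undetectable assigned <2.8.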

Pichinde virus [9] = assay: Antiviral activity against Pichinde virus An 4763 infected Syrian golden hamster assessed as animals with detectable virus level in liver at 20 mg/kg, po twice daily for 7 days administered 72 hrs post viral-challenge measured on day 7 of viral infection; format: functional; procedure, shortened: as §4
Pichinde virus [10] = assay: Antiviral activity against Pichinde virus An 4763 infected Syrian golden hamster assessed as mean viral titer per 0.1 mL of serum at 50 mg/kg, po twice daily for 7 days administered 72 hrs post viral-challenge measured on day 7 of viral infection; format: functional; procedure, shortened: as §4
Pichinde virus [11] = assay: Antiviral activity against Pichinde virus An 4763 infected Syrian golden hamster assessed as animals with detectable virus level in serum at 20 mg/kg, po twice daily for 7 days administered 72 hrs post viral-challenge measured on day 7 of viral infection; format: functional; procedure, shortened: as §4
Punta Toro virus [12] = assay: Antiviral activity against 500 PFU Punta Toro virus Adames infected C57BL/6 mouse assessed as mean viral titer per 0.1 g of liver at 30 mg/kg, po twice daily administered 24 hrs post viral challenge measured on day 3 of viral infection; format: functional; procedure, shortened: as §1
Punta Toro virus [13] = assay: Antiviral activity against 500 PFU Punta Toro virus Adames infected C57BL/6 mouse assessed as animals with detectable virus level in liver at 30 mg/kg, po twice daily administered 24 hrs post viral challenge measured on day 3 of viral infection; format: functional; procedure, shortened: as §2
Punta Toro virus [14] = assay: Antiviral activity against 500 PFU Punta Toro virus Adames infected C57BL/6 mouse assessed as mean viral titer per 0.1 mL of serum at 30 mg/kg, po twice daily administered 24 hrs post viral challenge measured on day 3 of viral infection; format: functional; procedure, shortened: as §1
Tacaribe virus = assay: Antiviral activity against Tacaribe virus TRVL11573 in Vero cells assessed as inhibition of virus-induced visual cytopathic effect after 7 to 8 days; format: functional, organism-based; details: Mammarenavirus tacaribeense
Procedure, shortened: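 Subconfluent (50-70%) Vero cells were infected with virus in 2% FBS medium at the CCID50 giving maximal CPE. Half-log drug dilutions were added at infection. EC50 was obtained by regression analysis.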

Pichinde virus [15] = assay: Antiviral activity against Pichinde virus An 4763 infected Syrian golden hamster assessed as mean viral titer per 0.1 g of liver at 40 mg/kg, po twice daily for 7 days administered 4 hrs before viral-challenge measured on day 7 of viral infection; format: functional; procedure, shortened: as §4
Pichinde virus [16] = assay: Antiviral activity against Pichinde virus An 4763 infected Syrian golden hamster assessed as mean day of death at 50 mg/kg, po twice daily for 7 days administered 24 hrs post viral-challenge; format: functional; procedure, shortened: as §3
Pichinde virus [17] = assay: Antiviral activity against Pichinde virus An 4763 infected Syrian golden hamster assessed as mean day of death at 20 mg/kg, po twice daily for 7 days administered 24 hrs post viral-challenge; format: functional; procedure, shortened: as §3
Pichinde virus [18] = assay: Antiviral activity against Pichinde virus An 4763 infected Syrian golden hamster assessed as animals with detectable virus level in liver at 50 mg/kg, po twice daily for 7 days administered 24 hrs post viral-challenge measured on day 7 of viral infection; format: functional; procedure, shortened: as §4
Pichinde virus [19] = assay: Antiviral activity against Pichinde virus An 4763 infected Syrian golden hamster assessed as mean viral titer per 0.1 mL of serum at 50 mg/kg, po twice daily for 7 days administered 24 hrs post viral-challenge measured on day 7 of viral infection; format: functional; procedure, shortened: as §4

SMILES | log10CCID50 (Punta Toro virus [1]) | Activity (Punta Toro virus [2]) [days] | log10CCID50 (Punta Toro virus [3]) | Activity (Punta Toro virus [4]) [%] | Activity (Punta Toro virus [5]) [%] | Activity (Pichinde virus [6]) [IU/L] | Activity (Pichinde virus [7]) [days] | Activity (Pichinde virus [8]) [%] | Activity (Pichinde virus [9]) [%] | log10CCID50 (Pichinde virus [10]) | Activity (Pichinde virus [11]) [%] | log10CCID50 (Punta Toro virus [12]) | Activity (Punta Toro virus [13]) [%] | log10CCID50 (Punta Toro virus [14]) | EC50 (Tacaribe virus) [µM] | log10CCID50 (Pichinde virus [15]) | Activity (Pichinde virus [16]) [days] | Activity (Pichinde virus [17]) [days] | Activity (Pichinde virus [18]) [%] | log10CCID50 (Pichinde virus [19])
NC(=O)c1ncn([C@@H]2O[C@H](CO)[C@@H](O)[C@H]2O)n1 [RIBAVIRIN] | <2.8 | >21 | <3.3 | 20 | 100 | 24 | 18.3 | 100 | 100 | 6 | 100 | <3.1 | 60 | <5 | 10 | <3.2 | >21 | 18 | 100 | <3.5
NC(=O)c1nc(F)cnc1O [FAVIPIRAVIR] | <2.9 | >21 | <2.8 | 40 | 80 | 1583 | 8.1 | 100 | 100 | 6.6 | 100 | <3.2 | 60 | <5.1 | 6 | <3.2 | >21 | 9.5 | 100 | <5.1
